The results in this text go back to ChEMBL document CHEMBL4387745, “Development of bivalent compounds as potential neuroprotectants for Alzheimer's disease” (Bioorg Med Chem Lett, 2019).

pEC50: −log10 of the molar value. Active and inactive are the calls of the source. The rule behind the calls is not given here.

The nature of assay [1]: Neuroprotective activity against tetracycline removal-induced cytotoxicity in human MC65 cells assessed as increase in cell viability incubated for 72 hrs by MTT assay. In kind it is functional, cell-based. The settings on record: MC65, 72 h. In outline:
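MC65 cells (C99 expression under tetracycline suppression; cytotoxicity induced by TC removal) treated across a concentration range for 72 h under −TC, with +TC cultures as 100% viability reference. Viability read by MTT. EC50 reported as mean ± SEM of three independent experiments.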
Background: Formazan colour is commonly taken as a measure of viable cells.

The species named for assay [2] is Homo sapiens. Put plainly: Neuroprotective activity against tetracycline removal-induced oxidative stress in human MC65 cells assessed as reduction in accumulation of intracellular ROS at 1 uM incubated for 48 hrs by DCFH-DA staining-based fluorescence analysis relative to control. In kind it is functional, cell-based. In outline:
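MC65 cells without TC given compound (1 μM) for 48 h, then incubated with DCFH-DA (25 μM) for 1 h. ROS given as percentage of fluorescence intensity relative to +TC control; error bars SEM, Student t-test versus −TC control.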

Assay [3] is described as follows: Metal chelating activity assessed as compound-Fe2+ complex formation at 50 uM after 10 mins by UV-vis spectroscopy. In a few lines:
(§1)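 Compound at 50 μM mixed with CuSO₄, FeCl₂ or ZnCl₂ (60 μM) at room temperature for 10 min; UV-vis spectrum then recorded from 300 to 550 nm.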

Assay [4] can be described thus: Metal chelating activity assessed as compound-Cu2+ complex formation at 50 uM after 10 mins by UV-vis spectroscopy. In a few lines: as §1
A short description of assay [5]: Metal chelating activity assessed as compound-Zn2+ complex formation at 50 uM after 10 mins by UV-vis spectroscopy. In outline: as §1
The species entered for assay [6] is Homo sapiens. Kind of assay: Neuroprotective activity against tetracycline removal-induced mitochondrial oxidative stress in human MC65 cells assessed as reduction in accumulation of mitoROS at 0.1 to 1 uM incubated for 48 hrs by MitoSOX red dye-based flow cytometric analysis relative to control. The assay is classed as functional, cell-based. In a few lines: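 After TC removal, MC65 cells were exposed to compound at 1, 0.3 or 0.1 μM for 48 h, then loaded with MitoSOX (2.5 μM) for 30 min. Mitochondrial ROS expressed as percent fluorescence intensity versus +TC control; error bars SEM, Student t-test versus −TC control.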
Background: A flow cytometer gives signals particle by particle.

For orientation: pEC50 means the negative decadic logarithm of the EC50, by convention in mol/L. Take `COc1cc(/C=C/C(=O)C(Cc2cn(CCCCNC(=O)CCC(=O)NCCCN3CCN(CCCNC(=O)CCN4CCN(CCCO[C@H]5CC[C@@]6(C)C(=CC[C@H]7[C@@H]8CC[C@H]([C@H](C)CCCC(C)C)[C@@]8(C)CC[C@@H]76)C5)CC4)CC3)nn2)C(=O)/C=C/c2ccc(O)c(OC)c2)ccc1O`: in assay [1], the pEC50 was 6.44. The outcome in the assay filed under Homo sapiens [2] was Active.

Consider `COc1cc(/C=C/C(=O)C(Cc2cn(CCCCC(=O)NCCCN3CCN(CCCNC(=O)CO[C@H]4CC[C@@]5(C)C(=CC[C@H]6[C@@H]7CC[C@H]([C@H](C)CCCC(C)C)[C@@]7(C)CC[C@@H]65)C4)CC3)nn2)C(=O)/C=C/c2ccc(O)c(OC)c2)ccc1O`, for which the pEC50 in assay [1] was 6.97. Further, the outcome in the assay listed under Homo sapiens [2] was Active.

Consider `COc1cc(/C=C/C(=O)C(Cc2cn(CCC(=O)NCCCN3CCN(CCCNC(=O)CCC(=O)NCCCN4CCN(CCCNC(=O)CO[C@H]5CC[C@@]6(C)C(=CC[C@H]7[C@@H]8CC[C@H]([C@H](C)CCCC(C)C)[C@@]8(C)CC[C@@H]76)C5)CC4)CC3)nn2)C(=O)/C=C/c2ccc(O)c(OC)c2)ccc1O`, for which, in assay [1], the negative logarithm of the EC50 (pEC50) is 6.99. In addition, the result in the assay listed under Homo sapiens [2] was Active.

In the case of `COc1cc(/C=C/C(=O)C(Cc2cn(CCCCC(=O)NCCCN3CCN(CCCNC(=O)CCC(=O)NCCCN4CCN(CCCNC(=O)CO[C@H]5CC[C@@]6(C)C(=CC[C@H]7[C@@H]8CC[C@H]([C@H](C)CCCC(C)C)[C@@]8(C)CC[C@@H]76)C5)CC4)CC3)nn2)C(=O)/C=C/c2ccc(O)c(OC)c2)ccc1O`, the pEC50 in assay [1] was 6.98. Besides, the outcome in the assay listed under Homo sapiens [2] was Active.

Regarding `COc1cc(/C=C/C(=O)C(Cc2cn(CCC(=O)NCCCN3CCN(CCCNC(=O)CCN4CCN(CCCO[C@H]5CC[C@@]6(C)C(=CC[C@H]7[C@@H]8CC[C@H]([C@H](C)CCCC(C)C)[C@@]8(C)CC[C@@H]76)C5)CC4)CC3)nn2)C(=O)/C=C/c2ccc(O)c(OC)c2)ccc1O`, the result (in assay [3]; in assay [4]; in the assay filed under Homo sapiens [2]) was Active. For the same molecule, the negative logarithm of the EC50 (pEC50) in assay [1] was 6.87. In addition, the result in assay [5] was inactive.

As to `COc1cc(/C=C/C(=O)C(Cc2cn(CCC(=O)NCCCN3CCN(CCCNC(=O)CO[C@H]4CC[C@@]5(C)C(=CC[C@H]6[C@@H]7CC[C@H]([C@H](C)CCCC(C)C)[C@@]7(C)CC[C@@H]65)C4)CC3)nn2)C(=O)/C=C/c2ccc(O)c(OC)c2)ccc1O`, the result (in assay [3]; in assay [4]; in the assay listed under Homo sapiens [2]) was Active. The Activity entry in the assay listed under Homo sapiens [6] is “Dose-dependent effect”. Besides, in assay [1], the negative logarithm of the EC50 (pEC50) is 7.09. The result in assay [5] was inactive.

On to `COc1cc(/C=C/C(=O)C(Cc2cn(CCNC(=O)CCC(=O)NCCCN3CCN(CCCNC(=O)CO[C@H]4CC[C@@]5(C)C(=CC[C@H]6[C@@H]7CC[C@H]([C@H](C)CCCC(C)C)[C@@]7(C)CC[C@@H]65)C4)CC3)nn2)C(=O)/C=C/c2ccc(O)c(OC)c2)ccc1O`, for which the negative logarithm of the EC50 (pEC50) in assay [1] was 7.13. The outcome in the assay filed under Homo sapiens [2] was Active.

As to `COc1cc(/C=C/C(=O)C(Cc2cn(CCCCC(=O)NCCCN3CCN(CCCNC(=O)CCN4CCN(CCCO[C@H]5CC[C@@]6(C)C(=CC[C@H]7[C@@H]8CC[C@H]([C@H](C)CCCC(C)C)[C@@]8(C)CC[C@@H]76)C5)CC4)CC3)nn2)C(=O)/C=C/c2ccc(O)c(OC)c2)ccc1O`, the pEC50 in assay [1] is 6.62. The outcome in the assay listed under Homo sapiens [2] was Active.

For the molecule `COc1cc(/C=C/C(=O)C(Cc2cn(CCNC(=O)CCC(=O)NCCCN3CCN(CCCNC(=O)CCN4CCN(CCCO[C@H]5CC[C@@]6(C)C(=CC[C@H]7[C@@H]8CC[C@H]([C@H](C)CCCC(C)C)[C@@]8(C)CC[C@@H]76)C5)CC4)CC3)nn2)C(=O)/C=C/c2ccc(O)c(OC)c2)ccc1O`, the negative-log EC50 (pEC50) in assay [1] was 6.88. The outcome in the assay listed under Homo sapiens [2] was Active.

Regarding `COc1cc(/C=C/C(=O)C(Cc2cn(CCCCNC(=O)CCC(=O)NCCCN3CCN(CCCNC(=O)CO[C@H]4CC[C@@]5(C)C(=CC[C@H]6[C@@H]7CC[C@H]([C@H](C)CCCC(C)C)[C@@]7(C)CC[C@@H]65)C4)CC3)nn2)C(=O)/C=C/c2ccc(O)c(OC)c2)ccc1O`, the negative-log EC50 (pEC50) in assay [1] is 6.85. Moreover, the result in the assay filed under Homo sapiens [2] was Active.
